High-throughput results from PubChem.
RGS4 block – human RGS4 inhibition | P49798 | 310,000 compounds, 0.45% hits | B-score at 10 µM | AID 463165 | HEK293 M3R/RGS4 inducible, Fluo-4 calcium flux; hits give high values; triggered by carbachol at its EC20;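 active = B-score, a plate-corrected calcium signal, over three deviations above library mean, with baseline fluorescence within five deviations of library mean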;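 also: RGS4 expression induced by doxycycline in cells with stable M3 receptor; B-score is computed from the integrated fluorescence ratio over baseline after carbachol; higher B-score means a larger calcium signal and so more RGS4 inhibition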
Target sequence (P49798 whole entry, looked up): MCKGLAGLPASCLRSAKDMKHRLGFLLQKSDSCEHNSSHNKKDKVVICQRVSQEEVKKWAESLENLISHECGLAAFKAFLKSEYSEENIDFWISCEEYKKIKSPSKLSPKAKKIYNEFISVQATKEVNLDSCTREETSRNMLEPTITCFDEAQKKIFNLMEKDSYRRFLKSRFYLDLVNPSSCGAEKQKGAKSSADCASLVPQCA
MrgX1 agonist – activates human MrgX1 receptor signaling. Q96LB2. MrgX1-HEK293 cells, Fluo-4 calcium fluorescence, agonist mode; hits give high values. B-score at 10 µM. 310,000 compounds, 0.44% hits. AID 588627;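 active = calcium response B-score plate-corrected fluorescence ratio at least 3 library SD, with starting fluorescence B-score inside 5 SD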
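Test system: HEK293 cells stably expressing human MrgX1 receptor; amount: 15,000 cells per well; doses: compound delivered in addition one of three; times: overnight plating before 1 h dye loading; detection: Fluo-4 NW calcium-flux fluorescence, kinetic read; read-out basis: B-scored fluorescence response ratio; controls: positive and negative controls per plate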
MrgX1 allo act – human MrgX1 positive allosteric modulation, primary screen | Q96LB2 | MrgX1-HEK293, Fluo-4 calcium flux, FDSS; hits give high values | B-score at 10 µM | 310,000 compounds, 0.63% hits | AID 588675;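 active = plate-corrected calcium response at least 3 library SD above typical, normal starting fluorescence, not activating the receptor alone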;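 also: compound read alongside a low EC10 to EC30 dose of BAM8-22 agonist; peak minus trough fluorescence over baseline measured at the second addition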
Kir21 inh – blocks the mouse Kir2.1 inward-rectifier potassium channel. AID 1672. 310,000 compounds, 0.85% hits. B-score at 10 µM. P35561. HEK293-Kir2.1, FluxOR thallium flux fluorescence; hits give low values;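 active = fluorescence ratio B-score at or below minus 3 SD of library scores, with starting-brightness B-score within 2 SD, cut at about -4.2 in these data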;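 also: channel flux triggered by added potassium and thallium sulfate stimulus; B-score of peak minus minimum fluorescence over baseline after thallium stimulus; more negative B-score means stronger Kir2.1 block with less thallium influx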
Target sequence (P35561 whole entry, looked up): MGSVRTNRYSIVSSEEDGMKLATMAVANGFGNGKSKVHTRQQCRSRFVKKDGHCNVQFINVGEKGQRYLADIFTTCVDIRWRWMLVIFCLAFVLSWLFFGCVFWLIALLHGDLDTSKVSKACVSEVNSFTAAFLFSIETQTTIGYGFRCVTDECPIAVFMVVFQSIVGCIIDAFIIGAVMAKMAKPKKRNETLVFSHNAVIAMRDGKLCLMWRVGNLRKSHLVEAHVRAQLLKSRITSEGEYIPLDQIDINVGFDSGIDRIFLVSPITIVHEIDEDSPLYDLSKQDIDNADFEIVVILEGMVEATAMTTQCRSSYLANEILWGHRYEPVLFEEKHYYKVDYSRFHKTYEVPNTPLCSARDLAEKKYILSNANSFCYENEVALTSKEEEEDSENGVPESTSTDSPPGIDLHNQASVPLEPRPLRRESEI
MrgX1 antagonist – human MrgX1 receptor antagonism, primary screen | Q96LB2 | MRGX1-HEK293 calcium flux, Fluo-4, BAM8-22 antagonism; hits give low values | B-score at 10 µM | 310,000 compounds, 1.3% hits | AID 588676;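 active = calcium-response B-score plate-corrected more than 3 library SD below zero, starting fluorescence within 5 deviations, no agonist response on first addition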;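 also: peak minus trough fluorescence over baseline after final BAM8-22 challenge near maximal dose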
RGS4 act – RGS4 potentiation or activation; HEK293 M3R/inducible RGS4, carbachol calcium flux Fluo4; hits give low values; 310,000 compounds, 0.92% hits; B-score at 10 µM;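 active = B-score of the integrated calcium signal more than 4 SD below the library mean, with starting fluorescence not abnormally high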;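 also: negative B-score means reduced calcium response which marks RGS4 activation or potentiation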
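Also added: carbachol at ECmax as muscarinic agonist stimulus; Assay system: HEK293 cells with stable M3R and inducible RGS4; Timing: overnight RGS4 induction, 30 min dye load 37 °C, 20 min compound RT; Measured by: Fluo4-AM (2 µM) calcium-flux fluorescence, kinetic read.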
MrgX1 PAM conf – confirmation of human MrgX1 receptor positive allosteric modulators. shares compounds with MrgX1 allo act. MrgX1-HEK293, Fluo-4 calcium fluorescence, FDSS. activation (ratio percentage), % at 10 µM. 1,200 compounds, 13% hits. AID 602413;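 active = ratio at least 3 SD above the weak peptide control, stable starting fluorescence, no direct agonism earlier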;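 also: compound followed by low BAM8-22 agonist challenge near EC20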
MrgX1 ant reconf – confirmation of human MrgX1 receptor antagonists. shares compounds with MrgX1 antagonist. MrgX1-HEK293, BAM8-22 calcium flux, Fluo-4; hits give low values. remaining BAM8-22 calcium response % of control (hits give low values), % at 10 µM. 2,300 compounds, 19% hits;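 active = remaining agonist calcium response no higher than 100% minus 3 SD of agonist-only control wells, with starting fluorescence near control levels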;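 also: agonist BAM8-22 given at a near maximal EC90 to ECmax level; peak minus minimum fluorescence divided by baseline after agonist addition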
HEK293 Ca flux – activity in parental HEK293 cells lacking MrgX1; shares compounds with MrgX1 antagonist; Fluo-4 calcium fluorescence, FDSS; fluorescence ratio F(max-min)/F0 at 10 µM; 4,000 compounds, 2% hits; AID 624111;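 active = duplicate-averaged calcium fluorescence ratio at least three times the standard deviation of buffer wells, a nonspecific response in parental cells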
HEK293 Ca counter – activity in parental HEK293 cells without MrgX1; shares compounds with MrgX1 antagonist; parental HEK293 calcium flux, Fluo-4 fluorescence ratio; hits give high values; fluorescence ratio F(max-min)/F0 at 10 µM; 4,000 compounds, 0.4% hits; AID 624114;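 active = calcium fluorescence ratio, averaged over duplicates, at least 3 SD of the buffer-well ratio, meaning a nonspecific response in receptor-free cells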;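 also: untransfected parental HEK293 lacking MrgX1 used as counterscreen for MrgX1 allosteric activators; fluorescence change taken during the second addition on a kinetic imager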
HEK293 Ca cntr2 – counter-screen for MrgX1 activators: effect in parental HEK293 cells. shares compounds with MrgX1 antagonist. Fluo-4 calcium fluorescence (FDSS); hits give high values. fluorescence ratio F(max-min)/F0 at 10 µM. 4,000 compounds, 8.7% hits. AID 624115;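 active = calcium fluorescence ratio at least three times the spread of buffer wells, meaning a non-specific response in parental cells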
Large screens that a line does not name were inactive (follow-up assays come after a bar, where shown). The list is not random: actives were taken first. Their share in the collection is about 4.1%.

Cc1ccc(S(=O)(=O)Oc2ccccc2/C=N/Nc2ccc(C(=O)O)cc2)cc1	none
Cc1nc(Cc2nnc(SC(C)C(=O)Nc3cccc(C#N)c3)o2)cs1 (centres undefined)	MrgX1 antagonist -5.87 | MrgX1 ant reconf inactive | HEK293 Ca flux inactive | HEK293 Ca counter inactive | HEK293 Ca cntr2 inactive
CCn1c(SCc2nc3ccccc3s2)nc2cc(S(=O)(=O)N3CCOCC3)ccc21	none
Cc1cccc(NC(=S)NC(C)CCc2ccccc2)c1 (centres undefined)	MrgX1 antagonist -7.8 | MrgX1 ant reconf inactive | HEK293 Ca flux inactive | HEK293 Ca counter inactive | HEK293 Ca cntr2 inactive
CN(NS(=O)(=O)c1ccc(Cl)cc1)c1cnn(C)c(=O)c1Cl	none
O=C(Cn1cc2c(n1)CCCC2)Nc1ccccc1Cl	MrgX1 allo act 13 | MrgX1 PAM conf inactive | HEK293 Ca flux inactive | HEK293 Ca counter inactive | HEK293 Ca cntr2 86
Cc1nnc(C)n1/N=C/c1cccnc1	MrgX1 antagonist -7.1 | MrgX1 ant reconf inactive | HEK293 Ca flux inactive | HEK293 Ca counter inactive | HEK293 Ca cntr2 inactive
Cc1onc(-c2ccccc2)c1C(=O)N1CCCC1	none
CC(NC(=O)C1CCN(S(=O)(=O)c2cccc3cccnc23)CC1)c1ccccc1 (centres undefined)	MrgX1 allo act 6.5 | MrgX1 PAM conf inactive | HEK293 Ca flux inactive | HEK293 Ca counter inactive | HEK293 Ca cntr2 inactive
CCCCCC(=O)N1CCCC(c2nc(-c3ccc(OC)cc3)no2)C1 (centres undefined)	none
CCOC(=O)c1nnc(-c2ccccc2)nc1N1CCSCC1	MrgX1 antagonist -5.6 | MrgX1 ant reconf inactive | HEK293 Ca flux inactive | HEK293 Ca counter inactive | HEK293 Ca cntr2 inactive
COc1ccc(-c2csc(/C(C#N)=C\c3ccc(OC)c([N+](=O)[O-])c3)n2)cc1	none
O=C(NC(=S)NC1C2CC3CC(C2)CC1C3)C12CC3CC(CC(C3)C1)C2 (centres undefined)	none
CC1C(=O)N(Cc2ccccc2F)c2ccccc2N1C(=O)c1c(F)cccc1F (centres undefined)	MrgX1 allo act 9 | MrgX1 PAM conf inactive | HEK293 Ca flux inactive | HEK293 Ca counter inactive | HEK293 Ca cntr2 inactive
Cc1cc(C(=O)NCc2ccccc2Cl)n(-c2ccccc2)n1	MrgX1 allo act 9.3 | MrgX1 PAM conf inactive | HEK293 Ca flux inactive | HEK293 Ca counter inactive | HEK293 Ca cntr2 inactive
C=CCSc1nc(N)c(C(=O)Nc2ccccc2OC)cc1C(=O)Nc1ccccc1	MrgX1 antagonist -5.9 | MrgX1 ant reconf 78% | HEK293 Ca flux inactive | HEK293 Ca counter inactive | HEK293 Ca cntr2 inactive
O=C(Oc1ccccc1N1C(=O)CCC1=O)c1ccco1	none
O=C(NCCc1ccc(Cl)cc1)C1CCN(S(=O)(=O)N2CCCC2)CC1	MrgX1 antagonist -5.7 | MrgX1 ant reconf inactive | HEK293 Ca flux inactive | HEK293 Ca counter inactive | HEK293 Ca cntr2 inactive
CCn1c(CNc2ccc(OC)cc2)nnc1SCC(=O)Nc1ccc(F)cc1	none
O=c1ccc(Oc2nc(N3CCCCC3)nc(N3CCCCC3)n2)n[nH]1	MrgX1 antagonist -5.5 | MrgX1 ant reconf inactive | HEK293 Ca flux inactive | HEK293 Ca counter inactive | HEK293 Ca cntr2 inactive
Cc1ccc(CN2CCN(/N=C/c3ccc(C(F)(F)F)cc3)CC2)cc1	none
Cc1ccccc1CC1(CO)CCCN(C(=O)c2ccc(F)cc2)C1 (centres undefined)	MrgX1 allo act 10 | MrgX1 PAM conf inactive | HEK293 Ca flux inactive | HEK293 Ca counter inactive | HEK293 Ca cntr2 inactive
CCOC(=O)C1(CC)NC(c2ccco2)C2C(=O)N(C)C(=O)C21 (centres undefined)	none
Cc1c(C(N)=O)sc2ncn(CC(=O)NCCc3ccccc3)c(=O)c12	none
Cc1cc(NC(=O)CCS(=O)(=O)c2nc(-c3ccccc3)cc(C(F)(F)F)n2)no1	none (no result: RGS4 block, Kir21 inh, RGS4 act)
Cc1cc(C(=O)COc2ccccc2C(N)=O)c(C)n1CC1CCCO1 (centres undefined)	MrgX1 antagonist -4.7 | MrgX1 ant reconf 71% | HEK293 Ca flux inactive | HEK293 Ca counter inactive | HEK293 Ca cntr2 inactive
O=C1N=c2ccccc2=C1c1sc(NS(=O)(=O)c2ccccc2)nc1O	MrgX1 allo act 21 | MrgX1 PAM conf inactive | HEK293 Ca flux inactive | HEK293 Ca counter inactive | HEK293 Ca cntr2 inactive
CCCCNCc1ccc(OCc2ccc(Cl)nc2)c(OC)c1	none
Cc1c(Cl)cccc1NC(=O)CNc1cccc(S(=O)(=O)N(C)C)c1	none
Cc1ccccc1Cn1ccc(NC(=O)c2nc3ncccn3n2)n1	MrgX1 antagonist -5.66 (no result: RGS4 block, Kir21 inh, RGS4 act) | MrgX1 ant reconf inactive | HEK293 Ca flux inactive | HEK293 Ca counter inactive | HEK293 Ca cntr2 inactive
COc1ccccc1NC(=O)COc1cc(C)nc(C(C)C)n1	MrgX1 antagonist -5.4 | MrgX1 ant reconf inactive | HEK293 Ca flux inactive | HEK293 Ca counter inactive | HEK293 Ca cntr2 inactive
O=C(CCNC(=O)c1ccc(Br)cc1)NCc1ccncc1	MrgX1 antagonist -6.1 | MrgX1 ant reconf inactive | HEK293 Ca flux inactive | HEK293 Ca counter inactive | HEK293 Ca cntr2 inactive
NC(=O)CC[C@@H]1NC(=O)[C@@H]2CCCN2C(=O)c2cc([N+](=O)[O-])cc(I)c2NCCC[C@@H](C(N)=O)NC1=O	none (no result: RGS4 block, Kir21 inh, RGS4 act)
O=C1c2ccncc2C(=O)N1CO	MrgX1 antagonist -5 | MrgX1 ant reconf 85% | HEK293 Ca flux inactive | HEK293 Ca counter inactive | HEK293 Ca cntr2 inactive
